Measured values from article PMC2826548 (Journal of structural biology, 2009).
pKd: −log10 of the molar value. Read-outs that look alike come from different tables or passages of the source.

Columns and labels:
[1] = molecular target: Human K2Pg(C4G/E56D/L72Y), isolated kringle 2 domain of human plasminogen (human)
[2] = molecular target: Human K2Pg(C4G/E56D/L72Y), isolated kringle 2 domain of human plasminogen (human); assay: SPR
[3] = molecular target: Human K2Pg(C4G/E56D/L72Y), isolated kringle 2 domain of human plasminogen (human); assay: AUC
[4] = Sedimentation equilibrium analytical ultracentrifugation; format: physicochemical; details: sedimentation equilibrium (and NMR correlation time)
K2Pg [5] = molecular target: T1, K2Pg (Homo sapiens, UniProt P00747, C188G/E240D/L256Y); details: variant kringle vs K2Pg parent; ref [5]; cited from earlier work
T1 sequence (P00747 184-262 C188G/E240D/L256Y): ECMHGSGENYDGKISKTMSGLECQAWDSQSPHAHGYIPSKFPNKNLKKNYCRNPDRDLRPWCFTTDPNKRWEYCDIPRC

[6] = CD α-helix content of VEK-30 peptides in absence of K2Pg; format: physicochemical; details: 222 nm, 30 μM peptide, 100 mM sodium phosphate, pH 7.4, room temperature
Summary of the method: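 Recombinant peptides (His6-GB1 fusion expressed in E. coli BL21(DE3), thrombin-cleaved, GS N-terminal remnant; variants by site-directed mutagenesis; integrity checked by MALDI-TOF). Spectra recorded 200–250 nm in a 1 mm quartz cell without K2Pg. Concentration set by A280. Helix fraction derived from mean residue ellipticity at 222 nm as f_α = (−[θ]222 − 2340)/30,300.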

[7] = tested on: other isolated Pg kringle domains; details: cited from earlier work
K2Pg [8] = molecular target: T1, K2Pg; assay: SPR binding of VEK-30 variants to immobilized K2Pg
Summary of the method: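 Recombinant peptide analytes (GB1-fusion, thrombin-cleaved, GS N-terminal remnant) were run at 25 °C. K2Pg at 100 μg/ml in 0.1 M NaOAc pH 4.0 was amine-coupled (NHS/EDC, ethanolamine block). A K2Pg-free reference cell was subtracted. KD = kd/ka.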

Substance | pKd [2] | koff [2] [s⁻¹] | kon [2] [M⁻¹ s⁻¹] | further results
VEK-30, 30-amino acid residue internal peptide from the streptococcal M-like plasminogen binding protein PAM | 7.19 | 0.0293 | 454000 | pKd [1]: 7.40; stoichiometry N (VEK-30 per K2Pg) [2]: 1; stoichiometry N (VEK-30 per K2Pg) [3]: 1
VEK-30[D7A/E9A] (peptide) | 6.43 | 0.0967 | 261000 | 
VEK-30[D7N/E9Q] (peptide) | 5.77 | 0.086 | 50400 | 
H-GSVEKLTADAELQRLKNERHEEAELERLKSEY-OH [VEK-30] |  |  |  | association state in solution [4]: monomeric form; affinity enhancement of K2Pg(C4G/E56D/L72Y) compared with K2Pg parent (K2Pg [5]): approximately 15 fold; Apo-helicity (% α-helix in absence of K2Pg) [6]: 34%; specificity of binding to Pg for the kringle 2 domain ([7]; background statement in Introduction, no reference printed in that sentence): highly specific; affinity for the other isolated Pg kringle domains ([7]; ref [5],[33]): no measurable affinity; koff (K2Pg [8]; pH 7.4, read-out: koff (dissociation rate constant)): 0.0293 s⁻¹; kon (K2Pg [8]; pH 7.4, read-out: kon (association rate constant)): 454000 M⁻¹ s⁻¹
VEK-30[D7A] (peptide) | 6.35 | 0.0561 | 126000 | 
VEK-30[D7N] (peptide) | 5.71 | 0.0704 | 36200 | 
